Experiments:
NCI-H460 = assay: Growth inhibition of human NCI-H460 cells; format: functional
How it was run: (§1)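 Cells seeded per well: NUGC-3 4500, HONE-1 6000, MCF-7 6500, NCI-H460 2500, HepG2 10000, A549 5000; A549 grown in RPMI 1640 with 2 g/L NaHCO₃, 2 mM L-glutamine and 10% FBS. GI₅₀ = concentration giving 50% growth inhibition, mean of at least three experiments each in duplicate. Paclitaxel served as positive control.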

[1] = Growth inhibition of human HONE1 cells; format: functional; how it was run: as §1
A549 = assay: Growth inhibition of human A549 cells; format: functional; how it was run: as §1
[2] = Cytotoxicity against mouse RAW264.7 cells; format: cell-based
How it was run: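 RAW264.7 cells stimulated with LPS/IFNγ and compound-treated in parallel with the NO assay; CC50 taken as concentration giving 50% inhibition of cell growth. Mean of at least three experiments, each in duplicate.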

MCF7 = assay: Growth inhibition of human MCF7 cells; format: functional; how it was run: as §1
NUGC-3 = assay: Growth inhibition of human NUGC3 cells; format: functional; how it was run: as §1
RAW264.7 = assay: Antiinflammatory activity in mouse RAW264.7 cells assessed as inhibition of LPS-induced nitric oxide production incubated for 18 hrs by nitrate/nitrite assay; format: functional, cell-based; conditions: RAW264.7, 18 h
How it was run: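 RAW264.7 seeded 65000 cells/well, cultured 24 h, then medium replaced with complete medium containing IFNγ (20 ng/mL)/LPS (5 μg/mL) plus compound at various concentrations for 18 h; nitric oxide measured by Nitrate/Nitrite kit. EC50 as mean of at least three experiments, each in duplicate.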

[3] = test system: Transmissible gastroenteritis virus; assay: Antiviral activity against Transmissible gastroenteritis virus infected in ST cells pre-treated 2 hrs before virus infection measured 6 hrs post virus infection by immunofluorescent assay; format: functional, organism-based; conditions: Alphacoronavirus 1, ST
How it was run: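 ST cells, with or without 2 h compound pretreatment (10 concentrations), infected with TGEV at MOI 10. Immunofluorescence with anti-spike and anti-nucleocapsid antibodies at 6 hpi. EC50 from dose–response curves, mean of at least three experiments, each in duplicate.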

HepG2 = assay: Growth inhibition of human HepG2 cells; format: functional; how it was run: as §1

COc1cc2c3c(c4cc(OC)c(OC)cc4c2cc1OC)C(O)CN(C(C)C)C3 (stereo not drawn)
GI50 (NCI-H460): 1.07 µM | GI50 [1]: 1.71 µM | GI50 (A549): 1230 nM | CC50 [2]: > 4 µM | GI50 (MCF7): 1.21 µM | GI50 (NUGC-3): 0.87 µM | EC50 (RAW264.7): 2050 nM | EC50 [3]: 2.74 µM | GI50 (HepG2): 1.86 µM

COc1cc2c3c(c4cc(OC)c(OC)cc4c2cc1OC)CN(CC(C)C)CC3
GI50 (NCI-H460): 0.87 µM | GI50 [1]: 1.72 µM | GI50 (A549): 1320 nM | GI50 (MCF7): 0.91 µM | GI50 (NUGC-3): 1.04 µM | EC50 [3]: 1.36 µM | GI50 (HepG2): 1.81 µM

COc1cc2c3c(c4cc(OC)c(OC)cc4c2cc1OC)CN(CCCOC1CCCCO1)CC3 (stereo not drawn)
GI50 (NCI-H460): 7.49 µM | GI50 [1]: 9.65 µM | GI50 (A549): 3780 nM | GI50 (MCF7): 9.8 µM | GI50 (NUGC-3): 8.22 µM | EC50 [3]: 30.8 µM | GI50 (HepG2): 14 µM

COc1cc2c3c(c4cc(OC)c(OC)c(OC)c4c2cc1OC)CCN(C(C)C)C3
GI50 (NCI-H460): 0.57 µM | GI50 [1]: 1.12 µM | GI50 (A549): 760 nM | GI50 (MCF7): 0.72 µM | GI50 (NUGC-3): 0.64 µM | EC50 [3]: 0.78 µM | GI50 (HepG2): 1.61 µM

COc1cc2c3c(c4cc(OC)c(OC)cc4c2cc1OC)CN(CCCO)CC3
GI50 (NCI-H460): 9.41 µM | GI50 [1]: 16.6 µM | GI50 (A549): 5470 nM | GI50 (MCF7): 7.14 µM | GI50 (NUGC-3): 6.63 µM | EC50 [3]: 19.3 µM | GI50 (HepG2): 16.9 µM

CCCN1CCc2c(c3ccc(OC)cc3c3cc(OC)c(OC)cc23)C1
GI50 (NCI-H460): 2.4 µM | GI50 [1]: 3.31 µM | GI50 (A549): 2950 nM | GI50 (MCF7): 2.83 µM | GI50 (NUGC-3): 2.94 µM | EC50 [3]: 8.68 µM | GI50 (HepG2): 3.17 µM

COc1cc2c3c(c4cc(OC)c(OC)cc4c2cc1OC)CN(CCCN)CC3
GI50 (NCI-H460): 11.7 µM | GI50 [1]: 21.1 µM | GI50 (A549): 6040 nM | GI50 (MCF7): 15.3 µM | GI50 (NUGC-3): 10.3 µM | EC50 [3]: 23.4 µM | GI50 (HepG2): 36.9 µM

CCCN1CCc2c(c3cc(OC)ccc3c3c(OC)c(OC)ccc23)C1
GI50 (NCI-H460): 3.76 µM | GI50 [1]: 4.75 µM | GI50 (A549): 3670 nM | GI50 (MCF7): 4.11 µM | GI50 (NUGC-3): 3.72 µM | EC50 [3]: 2.63 µM | GI50 (HepG2): 6.29 µM

CCCCN1CCc2c(c3cc(OC)c(OC)cc3c3cc(OC)ccc23)C1
GI50 (NCI-H460): 3.51 µM | GI50 [1]: 4.77 µM | GI50 (A549): 2390 nM | GI50 (MCF7): 4.73 µM | GI50 (NUGC-3): 3.99 µM | EC50 [3]: 5.6 µM | GI50 (HepG2): 4.04 µM

CCCCCN1CCc2c(c3cc(OC)c(OC)cc3c3cc(OC)c(OC)cc23)C1
GI50 (NCI-H460): 6.11 µM | GI50 [1]: 6.2 µM | GI50 (MCF7): 9.51 µM | GI50 (NUGC-3): 7.67 µM | EC50 [3]: 6.53 µM | GI50 (HepG2): 8.05 µM

CCCCN1Cc2c(c3ccc(OC)cc3c3cc(OC)c(OC)cc23)C(O)C1 (stereo not drawn)
GI50 (NCI-H460): 1.48 µM | GI50 [1]: 3 µM | GI50 (A549): 1320 nM | GI50 (MCF7): 2.33 µM | GI50 (NUGC-3): 1.86 µM | EC50 [3]: 2.92 µM | GI50 (HepG2): 1.85 µM

CC(=O)O[C@H]1C(=O)[C@@]2(C)[C@H]([C@H](OC(=O)c3ccccc3)[C@]3(O)C[C@H](OC(=O)[C@H](O)[C@@H](NC(=O)c4ccccc4)c4ccccc4)C(C)=C1C3(C)C)[C@]1(OC(C)=O)CO[C@@H]1C[C@@H]2O [PACLITAXEL]
GI50 (NCI-H460): 0.03 µM | GI50 [1]: 0.02 µM | GI50 (A549): 60 nM | GI50 (MCF7): 0.03 µM | GI50 (NUGC-3): 0.02 µM | GI50 (HepG2): 0.18 µM

CCCCN1CCc2c(c3cc(OC)c(OC)cc3c3c(OC)c(OC)c(OC)cc23)C1
GI50 (NCI-H460): 2.68 µM | GI50 [1]: 4.06 µM | GI50 (A549): 3010 nM | GI50 (MCF7): 3.19 µM | GI50 (NUGC-3): 2.54 µM | EC50 [3]: 2.92 µM | GI50 (HepG2): 5.01 µM

COc1cc2c3c(c4cc(OC)c(OC)cc4c2cc1OC)CN(CC1OCCO1)CC3
GI50 (NCI-H460): 18.5 µM | GI50 [1]: 22.1 µM | GI50 (A549): 31500 nM | GI50 (MCF7): 22.4 µM | GI50 (NUGC-3): 19.1 µM | EC50 [3]: > 50 µM | GI50 (HepG2): 41 µM
